In ChEMBL document CHEMBL4689842, “EUbOPEN Chemogenomics Library wave 1” (2021):

Test system: Fibroblast
Test: Multiplex assay against human fibroblast
Format: toxicity, cell-based
Procedure, shortened: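 On a CQ1 microscope at 37°C and 5% CO2, live cells were imaged after compound addition. They had been stained at seeding with Hoechst33342, BioTracker Green Microtubule Cytoskeleton Dye, MitoTracker Red and Annexin V Alexa Fluor 680. CellPathfinder machine-learning gating assigned cells to Hoechst high-intensity objects or normal cells, normal cells to healthy, pyknosed or fragmented nuclei, and pyknosed cells to mitotic or apoptotic. Tubulin, mitochondrial-mass and membrane-permeability phenotypes are per cents of healthy-nucleus cells.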

[1] = 12 h, 1 µM, compound concentration 1 uM, replicate 1
[2] = 12 h, 1 µM, compound concentration 1 uM, replicate 2
[3] = 12 h, 10 µM, compound concentration 10 uM, replicate 1
[4] = 12 h, 10 µM, compound concentration 10 uM, replicate 2
[5] = 24 h, 1 µM, compound concentration 1 uM, replicate 1
[6] = 24 h, 1 µM, compound concentration 1 uM, replicate 2
[7] = 24 h, 10 µM, compound concentration 10 uM, replicate 1
[8] = 24 h, 10 µM, compound concentration 10 uM, replicate 2
[9] = 48 h, 1 µM, compound concentration 1 uM, replicate 1
[10] = 48 h, 1 µM, compound concentration 1 uM, replicate 2
[11] = 48 h, 10 µM, compound concentration 10 uM, replicate 1
[12] = 48 h, 10 µM, compound concentration 10 uM, replicate 2

What does the source list for `Cc1ccc(C(=O)Nc2cccc(C(F)(F)F)c2)cc1Nc1nc(-c2cccnc2)nc2c1cnn2C`?
Population Apoptotic (%) [1]: 61%; Population Fragmented Nuclei (%) [1]: 34%; Population Healthy Nuclei (%) [1]: 29%; Population Hoechst High Intensity Objects (%) [1]: 10%; Population Membrane Permeable-Phenotype (%) [1]: 28%; Population Mitochondria Different-Phenotype (%) [1]: 3%; Population Mitotic Cells (%) [1]: 38%; Population Normal (%) [1]: 89%; Population Pyknosed Nuclei (%) [1]: 35%; Population Tubulin-Different-Phenotype (%) [1]: 53%; Total Cell Count [1]: 122; Population Apoptotic (%) [2]: 50%; Population Fragmented Nuclei (%) [2]: 14%; Population Healthy Nuclei (%) [2]: 73%; Population Hoechst High Intensity Objects (%) [2]: 3%; Population Membrane Permeable-Phenotype (%) [2]: 6%; Population Mitochondria Different-Phenotype (%) [2]: 25%; Population Mitotic Cells (%) [2]: 50%; Population Normal (%) [2]: 96%; Population Pyknosed Nuclei (%) [2]: 12%; Population Tubulin-Different-Phenotype (%) [2]: 14%; Total Cell Count [2]: 101; Population Apoptotic (%) [3]: 65%; Population Fragmented Nuclei (%) [3]: 24%; Population Healthy Nuclei (%) [3]: 33%; Population Hoechst High Intensity Objects (%) [3]: 13%; Population Membrane Permeable-Phenotype (%) [3]: 34%; Population Mitochondria Different-Phenotype (%) [3]: 37%; Population Mitotic Cells (%) [3]: 34%; Population Normal (%) [3]: 86%; Population Pyknosed Nuclei (%) [3]: 41%; Population Tubulin-Different-Phenotype (%) [3]: 88%; Total Cell Count [3]: 121; Population Apoptotic (%) [4]: 61%; Population Fragmented Nuclei (%) [4]: 18%; Population Healthy Nuclei (%) [4]: 42%; Population Hoechst High Intensity Objects (%) [4]: 8%; Population Membrane Permeable-Phenotype (%) [4]: 78%; Population Mitochondria Different-Phenotype (%) [4]: 92%; Population Mitotic Cells (%) [4]: 38%; Population Normal (%) [4]: 91%; Population Pyknosed Nuclei (%) [4]: 39%; Population Tubulin-Different-Phenotype (%) [4]: 100%; Total Cell Count [4]: 66; Population Apoptotic (%) [5]: 66%; Population Fragmented Nuclei (%) [5]: 40%; Population Healthy Nuclei (%) [5]: 41%; Population Hoechst High Intensity Objects (%) [5]: 14%; Population Membrane Permeable-Phenotype (%) [5]: 19%; Population Mitochondria Different-Phenotype (%) [5]: 5%; Population Mitotic Cells (%) [5]: 33%; Population Normal (%) [5]: 85%; Population Pyknosed Nuclei (%) [5]: 17%; Population Tubulin-Different-Phenotype (%) [5]: 43%; Total Cell Count [5]: 142; Population Apoptotic (%) [6]: 27%; Population Fragmented Nuclei (%) [6]: 12%; Population Healthy Nuclei (%) [6]: 72%; Population Hoechst High Intensity Objects (%) [6]: 3%; Population Membrane Permeable-Phenotype (%) [6]: 7%; Population Mitochondria Different-Phenotype (%) [6]: 29%; Population Mitotic Cells (%) [6]: 72%; Population Normal (%) [6]: 96%; Population Pyknosed Nuclei (%) [6]: 14%; Population Tubulin-Different-Phenotype (%) [6]: 16%; Total Cell Count [6]: 101; Population Apoptotic (%) [7]: 85%; Population Fragmented Nuclei (%) [7]: 27%; Population Healthy Nuclei (%) [7]: 34%; Population Hoechst High Intensity Objects (%) [7]: 10%; Population Membrane Permeable-Phenotype (%) [7]: 42%; Population Mitochondria Different-Phenotype (%) [7]: 44%; Population Mitotic Cells (%) [7]: 14%; Population Normal (%) [7]: 89%; Population Pyknosed Nuclei (%) [7]: 37%; Population Tubulin-Different-Phenotype (%) [7]: 81%; Total Cell Count [7]: 124; Population Apoptotic (%) [8]: 90%; Population Fragmented Nuclei (%) [8]: 26%; Population Healthy Nuclei (%) [8]: 11%; Population Hoechst High Intensity Objects (%) [8]: 20%; Population Membrane Permeable-Phenotype (%) [8]: 100%; Population Mitochondria Different-Phenotype (%) [8]: 75%; Population Mitotic Cells (%) [8]: 9%; Population Normal (%) [8]: 79%; Population Pyknosed Nuclei (%) [8]: 61%; Population Tubulin-Different-Phenotype (%) [8]: 100%; Total Cell Count [8]: 77; Population Apoptotic (%) [9]: 42%; Population Fragmented Nuclei (%) [9]: 59%; Population Healthy Nuclei (%) [9]: 36%; Population Hoechst High Intensity Objects (%) [9]: 23%; Population Membrane Permeable-Phenotype (%) [9]: 15%; Population Mitochondria Different-Phenotype (%) [9]: 0%; Population Mitotic Cells (%) [9]: 57%; Population Normal (%) [9]: 76%; Population Pyknosed Nuclei (%) [9]: 4%; Population Tubulin-Different-Phenotype (%) [9]: 59%; Total Cell Count [9]: 189; Population Apoptotic (%) [10]: 75%; Population Fragmented Nuclei (%) [10]: 65%; Population Healthy Nuclei (%) [10]: 32%; Population Hoechst High Intensity Objects (%) [10]: 22%; Population Membrane Permeable-Phenotype (%) [10]: 12%; Population Mitochondria Different-Phenotype (%) [10]: 3%; Population Mitotic Cells (%) [10]: 25%; Population Normal (%) [10]: 77%; Population Pyknosed Nuclei (%) [10]: 2%; Population Tubulin-Different-Phenotype (%) [10]: 63%; Total Cell Count [10]: 231; Population Apoptotic (%) [11]: 66%; Population Fragmented Nuclei (%) [11]: 45%; Population Healthy Nuclei (%) [11]: 38%; Population Hoechst High Intensity Objects (%) [11]: 21%; Population Membrane Permeable-Phenotype (%) [11]: 40%; Population Mitochondria Different-Phenotype (%) [11]: 18%; Population Mitotic Cells (%) [11]: 33%; Population Normal (%) [11]: 78%; Population Pyknosed Nuclei (%) [11]: 16%; Population Tubulin-Different-Phenotype (%) [11]: 88%; Total Cell Count [11]: 165; Population Apoptotic (%) [12]: 60%; Population Fragmented Nuclei (%) [12]: 56%; Population Hoechst High Intensity Objects (%) [12]: 25%; Population Membrane Permeable-Phenotype (%) [12]: 14%; Population Mitochondria Different-Phenotype (%) [12]: 64%; Population Mitotic Cells (%) [12]: 40%; Population Normal (%) [12]: 74%; Population Pyknosed Nuclei (%) [12]: 4%; Population Tubulin-Different-Phenotype (%) [12]: 95%; Total Cell Count [12]: 146
